This note sets out measurements from ChEMBL document CHEMBL3351385, “Synthesis and preliminary mechanistic evaluation of 5-(p-tolyl)-1-(quinolin-2-yl)pyrazole-3-carboxylic acid amides with potent antiproliferative activity on human cancer cell lines” (Eur J Med Chem, 2014).

Active and inactive are the calls of the source. The calls are words filed in the database; no cut-off is given here.

The target in assay [1] is Dual specificity mitogen-activated protein kinase kinase 1 (Homo sapiens) (UniProt Q02750). In words: Inhibition of MKK1 (unknown origin) assessed as remaining enzyme activity at 10 uM by radioactive [33P]-ATP filter binding assay.
Assay [2] deals with Glycogen synthase kinase-3 beta (Homo sapiens) (UniProt P49841). In words: Inhibition of GSK3beta (unknown origin) assessed as remaining enzyme activity at 10 uM by radioactive [33P]-ATP filter binding assay.
For assay [3], the target named is Serine/threonine-protein kinase BRSK2 (Homo sapiens) (UniProt Q8IWQ3). In words: Inhibition of BRSK2 (unknown origin) assessed as remaining enzyme activity at 10 uM by radioactive [33P]-ATP filter binding assay. A digest of the protocol:
(§1)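 A single 10 µM concentration was tested across a 140-kinase panel. Activity was measured by a radioactive 33P-ATP filter-binding assay run at the International Center for Kinase Profiling, University of Dundee.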

Assay [4] deals with Tyrosine-protein kinase JAK2 (Homo sapiens) (UniProt O60674). In words: Inhibition of JAK2 (unknown origin) assessed as remaining enzyme activity at 10 uM by radioactive [33P]-ATP filter binding assay.
The target of assay [5] is SRSF protein kinase 1 (Homo sapiens) (UniProt Q96SB4). In words: Inhibition of SRPK1 (unknown origin) assessed as remaining enzyme activity at 10 uM by radioactive [33P]-ATP filter binding assay.
In assay [6] the target is Fibroblast growth factor receptor 1 (Homo sapiens) (UniProt P11362). In words: Inhibition of FGFR1 (unknown origin) assessed as remaining enzyme activity at 10 uM by radioactive [33P]-ATP filter binding assay. A digest of the protocol: as §1
The target of assay [7] is Serine/threonine-protein kinase STK11 (Homo sapiens) (UniProt Q15831). In words: Inhibition of LKB1 (unknown origin) assessed as remaining enzyme activity at 10 uM by radioactive [33P]-ATP filter binding assay.
The target in assay [8] is Dual specificity mitogen-activated protein kinase kinase 2 (Homo sapiens) (UniProt P36507). In words: Inhibition of MKK2 (unknown origin) assessed as remaining enzyme activity at 10 uM by radioactive [33P]-ATP filter binding assay.
In assay [9] the target is Mitogen-activated protein kinase kinase kinase kinase 5 (Homo sapiens) (UniProt Q9Y4K4). In words: Inhibition of MAP4K5 (unknown origin) assessed as remaining enzyme activity at 10 uM by radioactive [33P]-ATP filter binding assay.
The target of assay [10] is Serine/threonine-protein kinase N2 (Homo sapiens) (UniProt Q16513). In words: Inhibition of PRK2 (unknown origin) assessed as remaining enzyme activity at 10 uM by radioactive [33P]-ATP filter binding assay.
Assay [11] deals with Serine/threonine-protein kinase MARK2 (Homo sapiens) (UniProt Q7KZI7). In words: Inhibition of MARK2 (unknown origin) assessed as remaining enzyme activity at 10 uM by radioactive [33P]-ATP filter binding assay.
The target in assay [12] is Homeodomain-interacting protein kinase 1 (Homo sapiens) (UniProt Q86Z02). In words: Inhibition of HIPK1 (unknown origin) assessed as remaining enzyme activity at 10 uM by radioactive [33P]-ATP filter binding assay.
For assay [13], the target named is Mitogen-activated protein kinase kinase kinase 7, TAK1 (Homo sapiens) (UniProt O43318). In words: Inhibition of TAK1 (unknown origin) assessed as remaining enzyme activity at 10 uM by radioactive [33P]-ATP filter binding assay.
Assay [14] addresses Dual specificity protein kinase CLK2 (Homo sapiens) (UniProt P49760). In words: Inhibition of CLK2 (unknown origin) assessed as remaining enzyme activity at 10 uM by radioactive [33P]-ATP filter binding assay. Summed up:
as §1

The target of assay [15] is Mitogen-activated protein kinase 8 (Homo sapiens) (UniProt P45983). In words: Inhibition of JNK1 (unknown origin) assessed as remaining enzyme activity at 10 uM by radioactive [33P]-ATP filter binding assay.
The target of assay [16] is Aurora kinase B (Homo sapiens) (UniProt Q96GD4). In words: Inhibition of Aurora B (unknown origin) assessed as remaining enzyme activity at 10 uM by radioactive [33P]-ATP filter binding assay. Summed up: as §1
In assay [17] the target is Serine/threonine-protein kinase tousled-like 1 (Homo sapiens) (UniProt Q9UKI8). In words: Inhibition of TLK1 (unknown origin) assessed as remaining enzyme activity at 10 uM by radioactive [33P]-ATP filter binding assay.
Assay [18] has as its target Serine/threonine-protein kinase 26 (Homo sapiens) (UniProt Q9P289). In words: Inhibition of MST4 (unknown origin) assessed as remaining enzyme activity at 10 uM by radioactive [33P]-ATP filter binding assay.
Assay [19] has as its target Ephrin type-B receptor 1 (Homo sapiens) (UniProt P54762). In words: Inhibition of EPHB1 (unknown origin) assessed as remaining enzyme activity at 10 uM by radioactive [33P]-ATP filter binding assay. A digest of the protocol: as §1
The target in assay [20] is Maternal embryonic leucine zipper kinase (Homo sapiens) (UniProt Q14680). In words: Inhibition of MELK (unknown origin) assessed as remaining enzyme activity at 10 uM by radioactive [33P]-ATP filter binding assay.
The subject of assay [21] is Huh-7. In words: Induction of cell death in human HuH7 cells assessed as DNA fragmentation at cytotoxic IC50 level after 72 hrs by Hoechst 33258 staining based […]. The class given is functional. A digest of the protocol:
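Cells were washed in cold PBS, fixed 10 min in cold methanol and stained with Hoechst 33258 at 3 µg/mL for 5 min in the dark. Nuclear condensation and fragmentation were examined by fluorescence microscopy at 40×.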

Assay [22] has as its target Aurora kinase A (Homo sapiens) (UniProt O14965). In words: Inhibition of Aurora A (unknown origin) assessed as remaining enzyme activity at 10 uM by radioactive [33P]-ATP filter binding assay. Summed up: as §1

Fibroblast growth factor receptor 1 (Homo sapiens), sequence (P11362 22-822 limits assumed): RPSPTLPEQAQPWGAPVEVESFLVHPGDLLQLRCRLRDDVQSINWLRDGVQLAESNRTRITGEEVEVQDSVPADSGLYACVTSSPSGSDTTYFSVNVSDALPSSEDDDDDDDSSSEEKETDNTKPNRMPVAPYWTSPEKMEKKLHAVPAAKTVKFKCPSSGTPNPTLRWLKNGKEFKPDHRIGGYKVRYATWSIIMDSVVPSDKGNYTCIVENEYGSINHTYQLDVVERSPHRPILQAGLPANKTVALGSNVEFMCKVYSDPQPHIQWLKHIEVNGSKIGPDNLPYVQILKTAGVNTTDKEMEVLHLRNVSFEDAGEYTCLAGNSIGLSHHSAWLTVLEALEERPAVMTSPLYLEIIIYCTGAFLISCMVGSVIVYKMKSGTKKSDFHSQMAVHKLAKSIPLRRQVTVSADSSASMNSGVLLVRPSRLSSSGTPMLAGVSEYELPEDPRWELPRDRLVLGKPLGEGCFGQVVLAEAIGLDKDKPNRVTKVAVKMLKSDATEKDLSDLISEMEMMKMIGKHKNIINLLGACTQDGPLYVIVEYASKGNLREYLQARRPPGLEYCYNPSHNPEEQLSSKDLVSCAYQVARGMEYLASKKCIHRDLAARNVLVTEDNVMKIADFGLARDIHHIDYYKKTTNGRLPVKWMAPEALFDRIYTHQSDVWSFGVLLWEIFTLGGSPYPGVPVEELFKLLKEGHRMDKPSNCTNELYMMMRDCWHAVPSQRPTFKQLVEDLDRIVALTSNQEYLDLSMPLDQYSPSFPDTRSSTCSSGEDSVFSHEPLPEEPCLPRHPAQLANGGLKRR
Serine/threonine-protein kinase MARK2 (Homo sapiens), sequence (Q7KZI7 whole entry): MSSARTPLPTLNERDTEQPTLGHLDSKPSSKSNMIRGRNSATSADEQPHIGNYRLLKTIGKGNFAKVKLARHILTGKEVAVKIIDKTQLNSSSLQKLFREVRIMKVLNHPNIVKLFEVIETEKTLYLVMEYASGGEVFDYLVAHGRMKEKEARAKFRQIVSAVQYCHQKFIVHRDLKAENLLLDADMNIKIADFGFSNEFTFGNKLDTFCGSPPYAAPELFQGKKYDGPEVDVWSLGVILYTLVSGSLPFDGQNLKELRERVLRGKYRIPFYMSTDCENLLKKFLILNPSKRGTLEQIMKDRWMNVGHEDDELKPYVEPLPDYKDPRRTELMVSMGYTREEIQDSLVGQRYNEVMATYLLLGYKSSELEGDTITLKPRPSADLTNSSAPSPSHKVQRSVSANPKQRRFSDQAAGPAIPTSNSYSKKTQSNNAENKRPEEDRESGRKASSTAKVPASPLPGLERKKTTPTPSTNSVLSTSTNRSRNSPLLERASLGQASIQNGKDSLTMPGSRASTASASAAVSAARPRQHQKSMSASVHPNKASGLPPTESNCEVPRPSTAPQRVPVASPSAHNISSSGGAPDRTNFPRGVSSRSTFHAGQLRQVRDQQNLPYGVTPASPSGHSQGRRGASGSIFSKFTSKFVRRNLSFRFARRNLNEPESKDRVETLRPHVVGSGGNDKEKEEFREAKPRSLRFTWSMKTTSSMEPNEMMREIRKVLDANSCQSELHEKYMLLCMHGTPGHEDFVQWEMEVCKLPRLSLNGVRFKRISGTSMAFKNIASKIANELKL
Serine/threonine-protein kinase BRSK2 (Homo sapiens), sequence (Q8IWQ3 whole entry): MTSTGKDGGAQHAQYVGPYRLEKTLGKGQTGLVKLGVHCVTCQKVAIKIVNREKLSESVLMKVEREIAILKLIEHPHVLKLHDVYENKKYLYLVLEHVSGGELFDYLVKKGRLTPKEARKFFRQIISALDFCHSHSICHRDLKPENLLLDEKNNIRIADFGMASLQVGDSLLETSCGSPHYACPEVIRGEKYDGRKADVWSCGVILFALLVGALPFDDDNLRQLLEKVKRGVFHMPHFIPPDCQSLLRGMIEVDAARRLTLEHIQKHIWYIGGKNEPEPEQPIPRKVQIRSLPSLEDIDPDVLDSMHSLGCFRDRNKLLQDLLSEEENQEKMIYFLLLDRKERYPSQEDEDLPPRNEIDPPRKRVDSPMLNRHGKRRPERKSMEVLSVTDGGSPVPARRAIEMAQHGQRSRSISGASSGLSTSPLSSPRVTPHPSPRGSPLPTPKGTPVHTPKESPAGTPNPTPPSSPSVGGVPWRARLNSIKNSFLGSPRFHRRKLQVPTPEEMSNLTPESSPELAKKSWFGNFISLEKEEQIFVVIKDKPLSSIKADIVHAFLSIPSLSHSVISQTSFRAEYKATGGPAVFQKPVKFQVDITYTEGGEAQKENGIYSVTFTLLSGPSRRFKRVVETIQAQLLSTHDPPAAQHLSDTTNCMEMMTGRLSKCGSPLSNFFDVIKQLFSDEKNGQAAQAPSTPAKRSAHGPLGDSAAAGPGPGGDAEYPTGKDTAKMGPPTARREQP
Serine/threonine-protein kinase tousled-like 1 (Homo sapiens), sequence (Q9UKI8 whole entry): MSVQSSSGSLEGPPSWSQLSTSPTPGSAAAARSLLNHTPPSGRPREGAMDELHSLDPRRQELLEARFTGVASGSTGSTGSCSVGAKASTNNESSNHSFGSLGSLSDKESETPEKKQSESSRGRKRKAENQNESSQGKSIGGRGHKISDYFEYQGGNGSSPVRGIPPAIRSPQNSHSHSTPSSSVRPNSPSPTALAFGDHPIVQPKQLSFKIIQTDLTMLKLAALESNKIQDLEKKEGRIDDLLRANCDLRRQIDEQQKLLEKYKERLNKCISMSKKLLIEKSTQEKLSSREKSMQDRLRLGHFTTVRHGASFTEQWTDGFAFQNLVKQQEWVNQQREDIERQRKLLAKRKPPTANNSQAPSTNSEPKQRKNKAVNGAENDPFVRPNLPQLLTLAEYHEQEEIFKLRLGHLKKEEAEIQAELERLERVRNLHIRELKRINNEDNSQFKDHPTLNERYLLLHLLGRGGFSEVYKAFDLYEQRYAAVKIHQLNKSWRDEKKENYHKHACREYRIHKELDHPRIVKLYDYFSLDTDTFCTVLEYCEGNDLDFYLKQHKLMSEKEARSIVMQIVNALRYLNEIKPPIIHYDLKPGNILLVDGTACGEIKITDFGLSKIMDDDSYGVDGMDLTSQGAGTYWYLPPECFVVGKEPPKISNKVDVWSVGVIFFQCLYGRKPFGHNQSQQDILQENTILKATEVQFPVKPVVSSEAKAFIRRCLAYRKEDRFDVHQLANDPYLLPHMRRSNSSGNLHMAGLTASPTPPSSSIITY
Maternal embryonic leucine zipper kinase (Homo sapiens), sequence (Q14680 whole entry, looked up, the tested form may be a part): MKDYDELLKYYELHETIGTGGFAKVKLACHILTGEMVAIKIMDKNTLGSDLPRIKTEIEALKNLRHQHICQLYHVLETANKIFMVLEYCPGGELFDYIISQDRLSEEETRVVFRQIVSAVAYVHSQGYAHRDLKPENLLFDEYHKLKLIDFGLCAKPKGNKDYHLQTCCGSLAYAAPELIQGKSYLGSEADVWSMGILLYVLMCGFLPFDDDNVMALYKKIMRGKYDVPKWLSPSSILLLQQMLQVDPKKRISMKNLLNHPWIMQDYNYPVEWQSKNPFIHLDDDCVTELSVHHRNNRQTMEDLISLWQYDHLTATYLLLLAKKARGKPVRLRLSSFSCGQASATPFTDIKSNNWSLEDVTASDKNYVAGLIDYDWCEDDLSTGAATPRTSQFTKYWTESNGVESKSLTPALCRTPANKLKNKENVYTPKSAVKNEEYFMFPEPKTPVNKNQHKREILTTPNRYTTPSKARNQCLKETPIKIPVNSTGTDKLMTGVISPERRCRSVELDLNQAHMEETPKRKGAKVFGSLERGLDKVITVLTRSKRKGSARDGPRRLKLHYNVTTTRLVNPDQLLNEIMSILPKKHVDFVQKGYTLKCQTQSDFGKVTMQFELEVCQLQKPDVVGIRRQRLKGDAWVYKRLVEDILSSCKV
Tyrosine-protein kinase JAK2 (Homo sapiens), sequence (O60674 whole entry): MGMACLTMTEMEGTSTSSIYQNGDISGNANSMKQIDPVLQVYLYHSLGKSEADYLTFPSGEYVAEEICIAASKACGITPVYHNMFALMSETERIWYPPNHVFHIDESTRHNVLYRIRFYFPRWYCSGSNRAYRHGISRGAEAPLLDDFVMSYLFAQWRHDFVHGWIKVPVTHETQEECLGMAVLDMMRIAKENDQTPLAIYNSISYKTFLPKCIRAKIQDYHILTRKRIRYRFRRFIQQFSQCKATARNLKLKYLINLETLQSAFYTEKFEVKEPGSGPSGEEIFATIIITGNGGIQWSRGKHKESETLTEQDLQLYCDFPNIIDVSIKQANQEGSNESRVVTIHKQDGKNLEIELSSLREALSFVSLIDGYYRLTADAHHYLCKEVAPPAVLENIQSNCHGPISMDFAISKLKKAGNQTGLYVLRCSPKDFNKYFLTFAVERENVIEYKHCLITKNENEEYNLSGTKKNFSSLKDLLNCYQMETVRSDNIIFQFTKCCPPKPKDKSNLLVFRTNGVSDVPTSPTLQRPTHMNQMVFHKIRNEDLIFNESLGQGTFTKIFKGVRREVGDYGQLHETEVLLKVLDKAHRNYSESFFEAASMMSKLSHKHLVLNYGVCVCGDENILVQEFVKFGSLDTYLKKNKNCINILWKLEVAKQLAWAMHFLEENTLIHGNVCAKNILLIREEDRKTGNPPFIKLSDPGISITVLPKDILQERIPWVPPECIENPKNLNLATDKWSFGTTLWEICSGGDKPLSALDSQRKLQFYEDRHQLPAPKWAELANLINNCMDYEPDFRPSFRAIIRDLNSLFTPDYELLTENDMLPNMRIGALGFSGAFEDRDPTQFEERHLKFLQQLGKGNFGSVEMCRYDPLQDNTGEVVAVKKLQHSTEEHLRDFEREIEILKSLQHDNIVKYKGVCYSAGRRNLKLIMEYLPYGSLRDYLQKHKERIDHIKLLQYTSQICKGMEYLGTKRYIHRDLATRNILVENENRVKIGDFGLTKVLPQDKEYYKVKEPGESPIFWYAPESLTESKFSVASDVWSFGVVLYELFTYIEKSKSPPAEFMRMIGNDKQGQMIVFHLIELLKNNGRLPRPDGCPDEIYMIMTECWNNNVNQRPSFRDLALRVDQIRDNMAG

Take `Cc1ccc(-c2cc(C(=O)Nc3ccnc(Cl)c3)nn2-c2ccc3ccccc3n2)cc1`: the Activity turned out to be 95% in [1]; 103% in assay [2]; 102% in assay [3]; 99% in [4]; 104% in [5]; 127% in assay [6]. For the same compound, the Activity in [7] was 115%; in [8], 94%; in assay [9] it was 87%; in assay [10] it was 98%; in [11], 101%; in [12], 98%. The Activity in [13] amounted to 91%; in assay [14], 83%; in assay [15], 103%; in assay [16] it was 104%; in [17], 114%; in assay [18] it was 110%. In addition, the Activity in assay [19] was 128%; in assay [20] it was 98%; in assay [22], 120%. Further, the result in assay [21] was Active.
